One may read the IC50 as the midpoint of a concentration-inhibition curve. The MTD is the highest dose tested that stayed within the study's limit of toxicity. As a reminder, the Cmax is the maximum level reached in the sampled fluid or tissue. The half-life is the time needed for the level to fall by half in the phase considered. The AUC(0-t) is exposure summed from dosing to a finite time, without extrapolation to infinity. Higher therefore signals high exposure.

This is an account of results in ChEMBL document CHEMBL4024793, “Development of Stem-Cell-Mobilizing Agents Targeting CXCR4 Receptor for Peripheral Blood Stem Cell Transplantation and Beyond” (J Med Chem, 2018).

In data set [1] the target is C-X-C chemokine receptor type 4 (Homo sapiens, UniProt P61073). Nature of the data set: Displacement of [125I]CXCL12 from human CXCR4 expressed in HEK293 cell membranes after 1.5 hrs by Topcount method. On the technique in general: Displacement assays read how much labelled ligand stays bound in the presence of the test substance.
Data set [2] in a line: Acute toxicity in sc dosed C57BL/6 mouse assessed as maximum tolerated dose by measuring mortality. It is filed as organism-based. Conditions: in vivo. The method, boiled down: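 Male C57BL/6 or ICR mice (n = 3/group) dosed subcutaneously with escalating doses, low to high; MTD taken as highest dose giving zero mortality (0/3).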
The nature of data set [3]: Cmax in C57BL/6 mouse at 6 mg/kg, sc measured up to 4 hrs post dose by LC-MS/MS analysis. Format: ADME, organism-based. On the set-up: dose 6 mg/kg, route subcutaneous. Conditions: in vivo. The method, boiled down: (§1)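 Male C57BL/6 mice (23.4–25.4 g), quarantined one week, non-fasted, n = 3; single SC dose of 6 mg/kg in 100% saline. Blood taken by cardiac puncture at 0, 0.03, 0.08, 0.25, 1, 1.5, 2 and 4 h and stored at -80 °C. Plasma analysed by LC–MS/MS; parameters from non-compartmental analysis; mean ± SD.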

Data set [4] is described as follows: Half life in C57BL/6 mouse at 6 mg/kg, sc measured up to 4 hrs post dose by LC-MS/MS analysis. It is filed as ADME, organism-based. The following applies: in vivo. The method, boiled down: as §1
A short description of data set [5]: AUC (0 to 4 hrs) in C57BL/6 mouse at 6 mg/kg, sc measured up to 4 hrs post dose by LC-MS/MS analysis. Format: ADME, organism-based. On the set-up: dose 6 mg/kg, time < 4 hr, route subcutaneous. Conditions: in vivo. The method, boiled down: as §1

C-X-C chemokine receptor type 4, sequence (P61073 whole entry): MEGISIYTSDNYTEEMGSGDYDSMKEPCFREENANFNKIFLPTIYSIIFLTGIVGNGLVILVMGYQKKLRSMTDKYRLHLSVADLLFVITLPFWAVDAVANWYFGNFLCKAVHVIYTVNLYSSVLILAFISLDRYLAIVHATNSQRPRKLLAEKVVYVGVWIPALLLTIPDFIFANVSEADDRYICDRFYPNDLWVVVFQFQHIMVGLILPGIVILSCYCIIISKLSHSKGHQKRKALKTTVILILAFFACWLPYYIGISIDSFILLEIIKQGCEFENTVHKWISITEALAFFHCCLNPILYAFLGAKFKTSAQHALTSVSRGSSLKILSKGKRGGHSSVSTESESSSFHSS

On to `Cc1cc(N(C)C2CCN(C(=O)CCNCC(=O)O)CC2)nc(NCc2cn(CCCNCCCNC3CCCCC3)nn2)n1`, for which, in data set [1], the IC50 was determined as 97.6 nM. Further, the maximum tolerated dose (MTD) in data set [2] stood at 50 mg/kg.
The corresponding values for `c1cc(NC2CCNCC2)nc(NCc2cn(CCCNCCCNC3CCCCC3)nn2)n1` are 34.1 nM and 10 mg/kg.
The corresponding values for `Cc1cc(NC2CCN(CCCCC(=O)O)CC2)nc(NCc2cn(CCCNCCCNC3CCCCC3)nn2)n1` are 93 nM and 75 mg/kg.
For `Cc1cc(NC2CCN(CCC(N)=O)CC2)nc(NCc2cn(CCCNCCCNC3CCCCC3)nn2)n1` the same measures were 25.6 nM and 20 mg/kg.
In turn, `CCc1cc(NC2CCNCC2)nc(NCc2cn(CCCNCCCNC3CCCCC3)nn2)n1` yielded a 50% inhibitory concentration (IC50) in data set [1] of 46.8 nM. For the same compound, the maximum tolerated dose (MTD) in data set [2] is 10 mg/kg.
With `CCc1cc(NC2CCN(C(=O)CCNCC(=O)O)CC2)nc(NCc2cn(CCCNCCCNC3CCCCC3)nn2)n1`, the IC50 in data set [1] is 72 nM. For the same compound, in data set [2], the maximal tolerated dose (MTD) was 50 mg/kg.
The corresponding values for `COc1cc(NC2CCNCC2)nc(NCc2cn(CCCNCCCNC3CCCCC3)nn2)n1` are 473 nM and 10 mg/kg.
For `Cc1cc(NC2CCN(C(=O)CCCNCC(=O)O)CC2)nc(NCc2cn(CCCNCCCNC3CCCCC3)nn2)n1` the same measures were 88.5 nM and 75 mg/kg.
`c1cc(CN2CCCNCCNCCCNCC2)ccc1CN1CCCNCCNCCCNCC1` [PLERIXAFOR]: in data set [3], the concentration peaked (Cmax) at 6200 ng/mL. This compound had a half-life in data set [4] of 1.4 h. The AUC(0-t) at 4 h in data set [5] was 7150 ng·h/mL.
`Cc1cc(NC2CCN(C(=O)CNCCC(=O)O)CC2)nc(NCc2cn(CCCNCCCNC3CCCCC3)nn2)n1` yielded an IC50 in data set [1] of 82.6 nM. The MTD in data set [2] worked out at 100 mg/kg.
For `Clc1cc(NC2CCNCC2)nc(NCc2cn(CCCNCCCNC3CCCCC3)nn2)n1` the same measures were 708 nM and 10 mg/kg.
The corresponding values for `CC(C)c1cc(NC2CCNCC2)nc(NCc2cn(CCCNCCCNC3CCCCC3)nn2)n1` are 61.1 nM and 10 mg/kg.
For `Cc1cc(NC2CCN(C(=O)CCNCCC(=O)O)CC2)nc(NCc2cn(CCCNCCCNC3CCCCC3)nn2)n1` the same measures were 72.2 nM and 50 mg/kg.
`CCCN1CCC(Nc2cc(C)nc(NCc3cn(CCCNCCCNC4CCCCC4)nn3)n2)CC1` yielded a half-maximal inhibitory concentration (IC50) in data set [1] of 47.8 nM. Moreover, in data set [2], the maximal tolerated dose (MTD) turned out to be 10 mg/kg.
The corresponding values for `O=C(O)CNCCC(=O)N1CCC(Nc2ccnc(NCc3cn(CCCNCCCNC4CCCCC4)nn3)n2)CC1` are 399 nM and 100 mg/kg.
Regarding `Cc1cc(NC2CCN(CCC#N)CC2)nc(NCc2cn(CCCNCCCNC3CCCCC3)nn2)n1`, the IC50 in data set [1] came to 72.1 nM. Besides, in data set [2], the maximal tolerated dose (MTD) came out at 20 mg/kg.
For `Cc1cc(NC2CCN(C(=O)CCCC(=O)O)CC2)nc(NCc2cn(CCCNCCCNC3CCCCC3)nn2)n1` the same measures were 158 nM and 50 mg/kg.
The corresponding values for `Cc1cc(NC2CCN(C(=O)CCNCP(=O)(O)O)CC2)nc(NCc2cn(CCCNCCCNC3CCCCC3)nn2)n1` are 91.6 nM and 100 mg/kg.
`Cc1cc(NC2CCN(C(=O)CCNCCP(=O)(O)O)CC2)nc(NCc2cn(CCCNCCCNC3CCCCC3)nn2)n1` registered a half-inhibitory concentration (IC50) in data set [1] of 147 nM.
With `Cc1cc(NC2CCNCC2)nc(NCc2cn(CCCNCCCNC3CCCCC3)nn2)n1`, the IC50 in data set [1] was determined as 23.9 nM. Further, in data set [2], the MTD came to 10 mg/kg.
For `Cc1cc(NC2CCN(C(=O)CC[C@H](N)C(=O)O)CC2)nc(NCc2cn(CCCNCCCNC3CCCCC3)nn2)n1` the same measures were 71.1 nM and 50 mg/kg.
The corresponding values for `FC(F)(F)c1cc(NC2CCNCC2)nc(NCc2cn(CCCNCCCNC3CCCCC3)nn2)n1` are 860 nM and 10 mg/kg.
For `Cc1cc(NC2CCN(CCC(=O)O)CC2)nc(NCc2cn(CCCNCCCNC3CCCCC3)nn2)n1` the same measures were 81.8 nM and 75 mg/kg.
